Experimental data collected from several papers.
Read-out: cell growth or viability

| Compound | cell line | assay | conditions | quantity | value |
| --- | --- | --- | --- | --- | --- |
| Cc1cc(Cn2ccnc2)nn1C | SH-SY5Y | MTT | 24 h | IC50 | 487 µM |
| CNC(=O)c1cc(Oc2ccc(NC(=O)Nc3ccc(Cl)c(C(F)(F)F)c3)cc2)ccn1 | PLC-PRF-5 | imaging | 72 h | IC50 | 4.08 µM |
| Cc1nc(NC(=O)N2CCC[C@H]2C(N)=O)sc1-c1ccnc(C(C)(C)C(F)(F)F)c1 | EFM-19 | ATP luminescence | 5 days | EC50 | 0.38 µM |
| CN(C)CCNC(=O)c1cccn2c(=O)c3cc4ccccc4cc3nc12 | PLC-PRF-5 | imaging | 72 h | IC50 | 16.2 µM |
| COc1ccc(C[C@H](N)C(=O)N[C@H]2[C@@H](O)[C@H](n3cnc4c(N(C)C)ncnc43)O[C@@H]2CO)cc1 | J774.1 | resazurin | 72 h | IC50 | 1.36 µM |
| C[C@H](Nc1ccc2c(c1)OCCn1cc(N3C(=O)OC[C@H]3C(F)F)nc1-2)C(N)=O | EFM-19 | ATP luminescence | 5 days | EC50 | 0.0312 µM |
| Cc1cc(C)n(Cn2ccnc2)n1 | SH-SY5Y | MTT | 24 h | IC50 | 50.3 µM |
| Cc1nc(Nc2ncc(C(=O)Nc3c(C)cccc3Cl)s2)cc(N2CC[C@H](O)C2)n1 | SUP-B15 | ATP luminescence | 10 µM, 72 h | inhibition | 66% |
